In ChEMBL document CHEMBL1144777, “An endophytic fungus from Hypericum perforatum that produces hypericin” (J Nat Prod, 2008):
Activity calls are given as the source filed them.

How the values were obtained:
[1] = test system: Klebsiella pneumoniae subsp. pneumoniae; assay: Antimicrobial activity against Klebsiella pneumoniae ssp. ozaenae DSM 681 by disk diffusion method; assay type: functional, organism-based
Procedure, shortened: (§1)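 Samples were fungal products from potato dextrose broth cultures, tested alongside authentic standards. Organic extracts of mycelia and broth were dried by rotary evaporation at 30 °C and redissolved in 1 mL HPLC-grade methanol.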

Staphylococcus aureus = assay: Antimicrobial activity against Staphylococcus aureus ssp. Aureus DSM 799 by disk diffusion method; assay type: functional; procedure, shortened: as §1
Pseudomonas aeruginosa = assay: Antimicrobial activity against Pseudomonas aeruginosa DSM 1128 by disk diffusion method; assay type: functional, organism-based; procedure, shortened: as §1
[2] = test system: Salmonella enterica subsp. enterica; assay: Antimicrobial activity against Salmonella enterica ssp. enterica DSM 9898 by disk diffusion method; assay type: functional, organism-based; procedure, shortened: as §1
Candida albicans = assay: Antimicrobial activity against Candida albicans DSM 1386 by disk diffusion method; assay type: functional, organism-based; procedure, shortened: as §1
Aspergillus niger = assay: Antimicrobial activity against Aspergillus niger DSM 1988 by disk diffusion method; assay type: functional, organism-based; procedure, shortened: as §1
Escherichia coli = assay: Antimicrobial activity against Escherichia coli DSM 682 by disk diffusion method; assay type: functional, organism-based; procedure, shortened: as §1

Measured: Activity

Cc1cc(O)c2c(=O)c3c(O)cc(O)c4c5c(O)cc(O)c6c(=O)c7c(O)cc(C)c8c1c2c(c34)c(c78)c65
active: all assays above

Cc1cc(O)c2c(c1)C(=O)c1cc(O)cc(O)c1C2=O
active: all assays above
